# Variants at the floor of the assay were thinned out.
# B1: tRNA (parent)
# chain: GUUCCGUUGGCGUAAUGGUAACGCGUCUCCCUCCUAAGGAGAAGACUGCGGGUUCGAGUCCCGUACGGAACG
# Variants of: B1
# Experiment: yeast fitness relative to wild type (ratio to wild type); higher = fitter; tRNA-Arg(CCU), competitive growth, 37 C, YPD
# Summary of the method: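 For this measurement, the tRNA-Arg(CCU) gene was varied by chemical synthesis at a 3% per-site mutation rate across 69 sites, and each variant was placed at the native genomic locus in Saccharomyces cerevisiae. The pooled strains went through a 24-hour competition in YPD at 37°C in six parallel replicates, with amplicons from start and end populations read by 100-nucleotide paired-end sequencing. Darwinian fitness relative to wild type followed from the change in each genotype's frequency. Genotypes needed ≥ 100 starting reads, and estimates < 0.5 were set to 0.5.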
row,Variant,yeast fitness
1,A20C A42C G48A,0.591
2,U19G A42U C55U,0.692
3,U19C G58A,0.961
4,A20C C30G C46A U47G C49A G52A G58C U64G A65G,≤ 0.5
5,U19C G23C C61G,≤ 0.5
6,U19C G23C U53C,0.562
7,U19G A43C G63U U64A,≤ 0.5
8,A20C C29U G50C U59G C62U G68A,0.567
9,A20C G25C G44C G58A G68C,≤ 0.5
10,U19G A40C,0.732
11,A20C A21C G23C C30G A65U C66U,≤ 0.5
12,A20C C27U G51C U64A C66U A69C,≤ 0.5
13,U19G C24A A40C A45U,≤ 0.5
14,U19G A20U C27G,≤ 0.5
15,U19G A20U C27A,0.587
16,A20C C30G A40G,≤ 0.5
17,A20C C55U C66G,≤ 0.5
18,A20C A21C C61A G67C,≤ 0.5
19,U19C C49A G68C,≤ 0.5
20,U19C C29G G44C,0.505
21,U19C C24G A37U U47A C66A,≤ 0.5
22,U19G C49U,0.859
23,U19C G50A C55A A65U,≤ 0.5
24,A20C C24U A42U U59C,0.619

row,Variant,yeast fitness
1,U19G C22U C49U C62A,≤ 0.5
2,U19G C24A C30U,≤ 0.5
3,A20C G58C,1.03
4,A20C A42U A65U,0.553
5,U19G G63C A69U,≤ 0.5
6,A20C A40G,0.647
7,A20C C29G G52A,≤ 0.5
8,A20C A40U A65U G67C,≤ 0.5
9,U19G A21U C29G,0.62
10,U19C U28C C29G A57U,≤ 0.5
11,U19G G44A C46G,0.946
12,A20C A21C A45G,≤ 0.5
13,A20C C55U G67A,0.53
14,A20C A57U A65U,0.571
15,U19C G25C G51C C60U G67A,0.545
16,A20C G67C A69G,0.539
17,U19G C29U A70C,≤ 0.5
18,U19C C62A,0.713
19,U19C C62G,0.832
20,A20C C46G,1.02
21,U19C G38C G44C C46A A70G,0.574
22,A20C C24G C27A G51C C61U,0.586
23,A20C A40G C60G,≤ 0.5
24,A20C A21G A45C,0.687

row,Variant,yeast fitness
1,A20C C34U C66U,0.543
2,U19C U26G A36C,≤ 0.5
3,U19C C31A G50U C62G G63A,≤ 0.5
4,A20C A70U,1.12
5,A20C A36C G41C G67C A69G,≤ 0.5
6,A20C A21U C31U C60U A65U,≤ 0.5
7,A20C A43U A69C,0.605
8,A20C C34A C62U,≤ 0.5
9,U19C U32C C33G C34U U54A C66U,≤ 0.5
10,U19C G48A G50A,0.693
11,U19C C27A U54G,≤ 0.5
12,U19C C27A C30U G56C,≤ 0.5
13,U19G A70U,1.02
14,U19G A70C,0.999
15,U19C C29G U54A A65C,≤ 0.5
16,U19C C24U U64A,0.73
17,A20C C34G A43C G56A C61U A65G,≤ 0.5
18,U19G A65G,1.03
19,U19C C29G C61U C66A,≤ 0.5
20,A20C G44C C61U,0.56
21,A20C G52A G68A,≤ 0.5
22,U19C C27U C55G,0.544
23,U19C G48A G58C C61A,≤ 0.5
24,A20C U26C C30U C61A,≤ 0.5

row,Variant,yeast fitness
1,U19C U32A A37C C55G,≤ 0.5
2,U19C C46A A57C A70C,≤ 0.5
3,U19G A42C A43C,0.951
4,A20C C30G U53G C61G,0.621
5,U19C C34A,0.76
6,A20C G44A,0.778
7,U19G C31U U32A A45U A70U,≤ 0.5
8,A20C C24G C27A G44A,≤ 0.5
9,U19G C22U A37G C66U A69U,0.61
10,U19C U32G C33G,≤ 0.5
11,A20C G23A U35A G52C C55A,≤ 0.5
12,A20C C46G C62G,0.529
13,U19G C22U C31U A40U G67A,0.637
14,A20C C30U G51C C55G A57U C66U,≤ 0.5
15,A20C A37C G41C G51C,≤ 0.5
16,A20C C34A G56C,≤ 0.5
17,A20C A36G G48A G50C,≤ 0.5
18,U19C C31U C34U A57C,≤ 0.5
19,U19G U28C A42C,0.669
20,U19C C27U C29G C34A A42C G58A A65G,≤ 0.5
21,U19G C22G C34U C61G,≤ 0.5
22,U19G A20U C30U G48A A70U,≤ 0.5
23,A20C C60G C62U,≤ 0.5
24,A20C G23A C55G C60A,0.561

row,Variant,yeast fitness
1,A20C C31G,0.744
2,A20C C31U,1.03
3,A20C C27U G67U,0.674
4,A20C C27U A37C A42G,0.688
5,U19G G56A C60U,0.69
6,U19C U28C G48C A70C,≤ 0.5
7,A20C A42C A69U,0.576
8,U19C G68C,0.83
9,A20C C27U A37C A42G C66U,≤ 0.5
10,A20C A21G A69C,0.825
11,A20C C27G,0.633
12,A20C C22U A45C A65C,≤ 0.5
13,U19C G48C G56A A69C,0.642
14,A20C C22G C33U A45U,≤ 0.5
15,U19G G48C,0.948
16,A20C G25C C33A C55A,≤ 0.5
17,A20C C27U A69U,0.81
18,A20C A37G A45C,≤ 0.5
19,A20C C24G U64C,0.56
20,U19C U26A U32A,0.541
21,A20C C22A A36C A69U,≤ 0.5
22,U19G A57G,0.611
23,A20C G44C G48A G51A,≤ 0.5
24,A20C G52A,0.705

row,Variant,yeast fitness
1,U19G C46G A57C,≤ 0.5
2,U19C C30U G51C,0.693
3,A20C C49A G52A C61U,≤ 0.5
4,A20C C22U G39C,≤ 0.5
5,A20C C49G G67A,0.59
6,A20C C29U C49G G63C C66G,≤ 0.5
7,U19C C27A,0.987
8,U19G C27G,0.776
9,A20C U26A C61A A65U,0.555
10,A20C G38A A57U,≤ 0.5
11,U19C C55A,0.601
12,A20C C34U C60A C66U A70U,≤ 0.5
13,A20C C30G C60G,≤ 0.5
14,U19G A21U C46U C66U,0.532
15,A20C,1.01
16,U19C C27A A43G,0.606
17,U19C U54C,0.879
18,U19C U54A,0.559
19,A20C C33A A70G,0.592
20,A20C A21G A57C,0.531
21,A20C C30U C61A,≤ 0.5
22,U19C G44C G58A A65G,0.987
23,A20C G44C A70U,0.573
24,A20C G56A G67A,0.577

row,Variant,yeast fitness
1,U19C C46U A69U,0.804
2,U19C C30G,0.645
3,U19G C29U,0.795
4,A20C A37G A42G G68C,≤ 0.5
5,A20C G44A C60A G67A,≤ 0.5
6,U19G C49A C62G C66U A70G,≤ 0.5
7,A20C U28A A70G,0.564
8,A20C C34A G63C,≤ 0.5
9,U19C C61U,0.925
10,A20C C29G C62A,≤ 0.5
11,A20C G44A C46U A69C,0.698
12,U19G C24A C34G,0.75
13,A20C U28G A69C,0.714
14,A20C A21U C27G A42U A69C,≤ 0.5
15,U19C C60U C62U A69G,≤ 0.5
16,A20C C29U U32A C62U A70U,≤ 0.5
17,U19C U32C,0.926
18,A20C A21G,0.953
19,U19C G48C,0.922
20,U19C G38A G41A,0.577
21,A20C A36U U53A,≤ 0.5
22,A20C A37C A43G C62U,≤ 0.5
23,U19G U35C A43C G52C U54A,≤ 0.5

# Reference: the RNAGym collection of RNA variant scans (doi:10.1126/science.aae0568)
